# Compound activity from PubChem.
# The list is not random: actives were taken first. Their share in the collection is about 1.7%.
# IDE act = activators of human insulin-degrading enzyme in cells; P14735; HEK cells, FAbeta-B cleavage, fluorescence polarization; 0% vehicle, 100% cell-free pure enzyme wells; activation, % at 5.96 µM; 0.073% of 340,000 active; AID 493087;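 active means activation above the mean of all tested compounds plus 3 SD, set per screening campaign, cut at about 17% in these data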
# TPT1 inhibitor = C. albicans TPT1 enzyme inhibition; 0.81% of 300,000 active; recombinant caTPT1, FP RNA substrate dephosphorylation; AID 1962; inhibition, % at 5 µM;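 active means inhibition above the mean of all tested compounds plus 3 SD, set per screening campaign, cut at about 24% in these data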;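 further: plate controls were DMSO alone for no effect and ferristatin control at 100 nM for full effect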
# HNF4A DNA FP = change in binding of human HNF4 alpha to DNA. HNF4a-FITC DNA binding, fluorescence polarization, 1 h. AID 1224865. activity change, % at 10 µM. 0.3% of 360,000 active; in the data active means activity change above about 30%, passing the limit was not always enough
# Target sequence (P41235 whole entry, looked up): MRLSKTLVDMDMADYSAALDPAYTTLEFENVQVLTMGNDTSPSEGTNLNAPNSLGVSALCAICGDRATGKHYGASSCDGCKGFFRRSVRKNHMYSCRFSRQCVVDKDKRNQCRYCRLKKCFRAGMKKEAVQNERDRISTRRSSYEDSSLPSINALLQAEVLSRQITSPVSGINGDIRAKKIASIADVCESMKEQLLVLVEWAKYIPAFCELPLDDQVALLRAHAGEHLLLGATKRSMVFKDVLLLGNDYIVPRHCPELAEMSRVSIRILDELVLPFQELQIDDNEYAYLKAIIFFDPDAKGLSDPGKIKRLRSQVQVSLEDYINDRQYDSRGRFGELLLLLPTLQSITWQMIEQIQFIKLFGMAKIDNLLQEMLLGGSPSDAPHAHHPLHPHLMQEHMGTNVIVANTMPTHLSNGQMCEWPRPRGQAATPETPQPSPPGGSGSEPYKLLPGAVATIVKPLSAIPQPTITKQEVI
# Tb MetRS inh = Trypanosoma brucei MetRS inhibition | purified T. brucei MetRS, ATP depletion, Kinase-Glo luminescence | inhibition, % at 11.9 µM | 0.4% of 360,000 active;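 active means inhibition above a per-plate cutoff of the control wells' mean inhibition plus 3 SD, cut at about 5.5% in these data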;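 further: 0% = DMSO wells median and 100% = median of wells with control inhibitor compound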
#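 Test system – parasite MetRS enzyme · Reagent – substrates ATP, L-methionine and bulk Escherichia coli tRNA · Doses – 11.9 µM compound single dose, 0.9% DMSO · Times – 15 min enzyme-compound preincubation, 2 h reaction, 10 min detection, 25 °C · Signal – Kinase-Glo luminescence, ATP depletion format · Controls – DMSO-only wells as low control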
# CSN deneddyl inh = CSN deneddylation inhibition; Q92905; Purified CSN, SCF-Nedd8-OG deneddylation, fluorescence polarization; inhibition, % at 12.5 µM; 0.38% of 360,000 active; AID 651999;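 active means pattern-corrected inhibition above about 35%, with an unprinted fluorescence ratio check between 0.5 and 1.5, limit read from the data, passing the limit was not always enough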;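 further: 0% = enzyme with substrate and 100% = substrate without enzyme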
#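 assay system = purified human Csn5 enzyme expressed in HEK293T cells | amount = 0.24 nM enzyme | buffer or medium = Tris/NaCl/DTT buffer, pH 7.5 | reagent = 10 nM SCFSkp2-Nedd8OG | compound = one concentration, 12.5 µM, 0.25% DMSO | times = 90 min reaction at room temperature | signal = FP | read-out basis = % inhibition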
# IDE inh = inhibits human insulin-degrading enzyme in HEK cells. P14735. FAbetaB cleavage, fluorescence polarization. inhibition, % at 5.59 µM. 0.41% of 320,000 active. AID 434962;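 active means percent inhibition above the average of all tested compounds plus 3 SD, set per screening campaign, cut at about 16% in these data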;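 further: IDE supplied by intact live HEK cells; FP after avidin binding of uncleaved biotin substrate so inhibition keeps polarization high; 0% = DMSO wells and 100% = 60 µM reference IDE inhibitor Ii1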
# TPT1 inh confirm = confirmation of Candida albicans TPT1 inhibitors. shares compounds with TPT1 inhibitor. recombinant caTPT1, fluorescence polarization, RNase T1 coupled. inhibition, % at 5 µM. 74% of 2,400 active. AID 2149;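 active means inhibition above the primary screen limit, the mean inhibition of all tested compounds plus 3 SD, cut at about 25% in these data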
# RNase T1 counter = counter-screen for TPT1 inhibitors: inhibitors of Aspergillus oryzae RNase T1 | shares compounds with TPT1 inhibitor | RNase T1 cleavage, fluorescence polarization, 1536-well | inhibition, % at 5 µM | 83% of 2,400 active;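 active means inhibition above the solvent-only control well mean plus 3 SD, limit set per screening run, cut at about 23% in these data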;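 further: plate controls were DMSO wells with enzyme for no effect and wells without RNase T1 for full effect; inhibitors block cleavage so intact labeled substrate keeps polarization high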
# Target sequence (P00651 whole entry, looked up): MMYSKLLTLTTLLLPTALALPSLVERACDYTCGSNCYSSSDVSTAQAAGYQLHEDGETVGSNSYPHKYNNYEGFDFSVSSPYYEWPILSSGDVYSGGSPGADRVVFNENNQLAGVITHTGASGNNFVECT
# * = called active by the depositor; . = no result given.
SMILES,IDE act,TPT1 inhibitor,HNF4A DNA FP,Tb MetRS inh,CSN deneddyl inh,IDE inh,TPT1 inh confirm,RNase T1 counter
O=C(O)c1ccccc1NC(=O)C(Cc1ccccc1)N1C(=O)c2ccccc2C1=O (stereo not given),0.1,1.0,-1.4,-0.5,-5.4,6.7,.,.
N#Cc1c(-c2ccccc2)nc(SCC(=O)N(c2ccccc2)c2ccccc2)[nH]c1=O,-3.3,33.6*,3.9,0.2,3.5,-4.9,10.9,18.4
CCCC[C@@H]1C=C(C(=O)O)[C@H](c2ccc(Br)cc2)N1S(=O)(=O)c1ccc(C)cc1,1.9,.,1.7,-1.2,-1.0,-6.1,.,.
O=C(NCCc1ccccc1)c1ccc(NC(=O)C2CC2)cc1,3.0,.,-3.3,0.0,0.9,.,.,.
CC1c2cc3c(cc2CCN1C(=O)c1cccc(F)c1)OCCCO3 (stereo not given),-17.4,0.7,2.1,-0.5,5.2,6.7,.,.
CC(=O)Nc1sc2c(c1-c1nc3ccccc3s1)CCN(C(C)C)C2,-24.4,42.8*,-5.5,-0.7,-74.8,6.0,47.1*,53.2*
O=C(Nc1ccccc1)Nc1cnccn1,3.5,-4.2,-0.1,-0.3,-3.9,-0.5,.,.
Cc1ccc(OCC(=O)NC(=S)Nc2ccc(Br)cn2)cc1C,6.6,-4.7,-1.1,-0.3,-3.9,-0.1,.,.
O=C(Oc1coc(CSc2ncccn2)cc1=O)c1ccccc1[N+](=O)[O-],7.5,46.3*,-3.6,0.8,0.5,-2.5,6.3,9.8
Cc1ccc(S(=O)(=O)N2CCOCC2)cc1C(=O)OCC(=O)NC1CCCCC1,5.0,.,-6.6,-0.5,2.4,.,.,.
CC(C)(C)c1ccc(C(=O)NNc2cc(N3CCCCC3)nc(N3CCCCC3)n2)cc1,5.8,45.4*,-4.9,-0.2,1.2,-3.9,10.0,11.6
Cn1c(-c2c(N)n(C3CCCC3)c3nc4ccccc4nc23)nc2ccccc21,-0.8,38.6*,10.3,0.2,4.0,-3.5,43.5*,51.0*
CCCN1CCc2c(sc(NC(=O)c3ccc(S(=O)(=O)N4CCN(C(=O)OCC)CC4)cc3)c2C(N)=O)C1,-8.5,156.5*,91.5*,-0.5,52.5*,11.4,.,.
Nc1ccc2c(c1)CCC2=O,10.0,24.5*,10.7,-0.3,3.2,0.8,18.3,27.7*
CCn1c(O)c(/C=N/N=C/c2ccc(OC)cc2)c2cc(C3=NNC(=O)CC3)ccc21,-5.0,47.3*,95.1*,0.6,89.4*,-0.2,74.2*,85.8*
CCN(CC)CCOC(=O)c1ccc(N/C=C(/C#N)c2nc(-c3ccc(OC)cc3)cs2)cc1,4.6,6.2,238.2,-0.6,137.1*,2.8,.,.
CCCCC(=O)Nc1ccc(NC(=O)c2ccc([N+](=O)[O-])cc2)cc1OC,3.3,1.1,-0.7,0.6,-6.9,-0.1,.,.
COc1ccc(/C=C/C=C2\NC(=S)NC2=O)cc1,4.0,27.8*,15.2,-0.6,-0.7,5.3,18.8,31.9*
O=C1/C(=C/C=C/c2ccccc2)Oc2c1ccc(O)c2CN1CCN(CCO)CC1,-5.8,7.9,25.8,-0.7,37.2,5.4,.,.
Cc1ccc(C)c(C2=NNC(=NCc3ccccc3)SC2)c1,2.0,.,-1.7,-0.3,10.8,.,.,.
Cc1csc(C(C)N(C)C(=O)c2ccc(OC3CCN(Cc4ccccn4)CC3)cc2)n1 (stereo not given),-5.3,2.4,-3.7,-0.1,-4.9,-1.0,.,.
NC(=O)c1c(NC(=O)C2COc3ccccc3O2)sc2c1CCN(Cc1ccccc1)C2 (stereo not given),1.6,67.1*,57.2,-0.5,28.9,1.1,69.7*,84.8*
O=C(CSC1=N/C(=C/c2ccco2)C(=O)N1c1ccc(OC(F)F)cc1)NC1CCS(=O)(=O)C1 (stereo not given),-1.4,28.0*,23.8,-0.3,3.0,3.4,26.0*,34.0*
CCOc1cc(/C=C2/C(=O)NN(c3cccc(Cl)c3)C2=O)ccc1O,2.7,42.8*,2.0,1.0,6.7,1.1,66.1*,84.4*
CC(CN1CCN(C)CC1)OC(=O)c1cccc(F)c1 (stereo not given),-1.9,-0.1,0.2,-0.6,2.8,1.1,.,.
SMILES,IDE act,TPT1 inhibitor,HNF4A DNA FP,Tb MetRS inh,CSN deneddyl inh,IDE inh,TPT1 inh confirm,RNase T1 counter
COc1ccc(NC(=O)c2cc(S(=O)(=O)Nc3ccc(OC)cc3)cs2)cc1,3.0,47.4*,1.1,-0.6,-4.9,-0.2,5.5,6.9
COC(=O)/C(C#N)=C/c1ccc(OC(=O)c2ccccn2)cc1,-3.5,26.8*,44.7*,-0.4,5.2,0.2,19.1,25.5*
Cc1[nH]c2ccccc2c1C(=O)CSC(=S)N(C)C1CCCCC1,0.0,128.2*,-1.3,-0.7,3.0,-1.8,12.0,14.0
O=C(CCc1ccccc1)NNc1cc(N2CCCCC2)nc(N2CCCCC2)n1,10.5,9.5,0.8,-2.1,-3.3,-0.8,.,.
O=C1CC(NS(=O)(=O)c2ccc([N+](=O)[O-])cc2)CN1c1cccc(F)c1 (stereo not given),12.7,1.6,2.0,-0.5,-2.9,0.5,.,.
O=C(COC(=O)CCN1C(=O)C2CC=CCC2C1=O)Nc1ccc([N+](=O)[O-])cc1 (stereo not given),6.4,.,1.2,0.0,-0.2,-0.8,.,.
CC(=O)Nc1ccc(S(=O)(=O)Nc2nc3ccccc3nc2Nc2ccc(O)c(C(=O)O)c2)cc1,4.8,43.4*,26.6,0.3,18.6,2.7,24.1*,32.8*
O=C(O)C1CCCC2CN3CCc4c([nH]c5ccccc45)C3C(O)C21 (stereo not given),2.7,-14.7,-19.8,-0.6,-16.3,2.6,.,.
c1ccc(Oc2cnc3ccccc3n2)cc1,4.0,-4.3,-5.0,-0.6,8.4,4.9,.,.
Cc1ccc2nc(N(CCCN(C)C)C(=O)c3ccc(S(=O)(=O)N4CCc5ccccc5C4)cc3)sc2c1,-4.5,-0.5,-1.3,-0.4,4.7,-3.7,.,.
CCn1c(SCC(=O)Nc2ccc(N3CCOCC3)cc2)nnc1-c1ccco1,-1.9,-1.3,0.1,-0.3,0.5,-3.7,.,.
O=C1N=C(N2CCOCC2)S/C1=C/c1ccc(-c2ccc(F)cc2)o1,-5.0,11.4,8.0,0.2,5.8,1.3,.,.
COc1cc(/C=c2\sc3n(c2=O)C(c2ccccc2)C(c2ccccc2)=NN=3)ccc1O (stereo not given),-12.3,35.3*,9.5,-0.2,6.0,10.9,49.5*,56.4*
O=C(Nc1ccccc1C(F)(F)F)c1ccc2nccnc2c1,2.1,39.0*,6.8,-0.3,1.5,3.0,7.0,11.1
COc1ccc(-c2ccccc2)cc1NC(=O)C1(C)CCN1C(=O)C(C)C (stereo not given),.,.,0.6,-0.2,-7.7,.,.,.
